Experiments:
[1] = molecular target: Aurora kinase B (Homo sapiens) (UniProt Q96GD4); assay: Inhibition of Aurora-B (unknown origin) assessed as residual activity at 1 uM relative to control
MDA-MB-231 = assay: Antiproliferative activity against human MDA-MB-231 cells after 3 days by sulforhodamine B assay; assay type: functional; conditions: MDA-MB-231, 72 h
In short: (§1)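 Tested in the NCI 60 cell line panel. GI50 is the concentration giving 50% inhibition of cell growth, and values are the mean of two series of tests.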

UACC-62 = assay: Antiproliferative activity against human UACC62 cells after 3 days by sulforhodamine B assay; assay type: functional; conditions: UACC-62, 72 h
[2] = Antiproliferative activity against human UACC257 cells after 3 days by sulforhodamine B assay; assay type: functional; conditions: UACC-257, 72 h
M14 = assay: Antiproliferative activity against human M14 cells after 3 days by sulforhodamine B assay; assay type: functional; conditions: M14, 72 h; in short: as §1
[3] = molecular target: Serine/threonine-protein kinase WNK2 (Homo sapiens) (UniProt Q9Y3S1); assay: Inhibition of human WNK2 assessed as residual activity at 1 uM relative to control
[4] = molecular target: Serine/threonine-protein kinase WNK3 (Homo sapiens) (UniProt Q9BYP7); assay: Inhibition of human WNK3 assessed as residual activity at 1 uM relative to control
[5] = molecular target: Testis-specific serine/threonine-protein kinase 2 (Homo sapiens) (UniProt Q96PF2); assay: Inhibition of human TSSK2 assessed as residual activity at 1 uM relative to control
[6] = molecular target: Tyrosine-protein kinase SYK (Homo sapiens) (UniProt P43405); assay: Inhibition of human Syk assessed as residual activity at 1 uM relative to control
[7] = molecular target: SRSF protein kinase 2 (Homo sapiens) (UniProt P78362); assay: Inhibition of human SRPK2 assessed as residual activity at 1 uM relative to control
Chain of SRSF protein kinase 2 (Homo sapiens) (P78362 whole entry, looked up): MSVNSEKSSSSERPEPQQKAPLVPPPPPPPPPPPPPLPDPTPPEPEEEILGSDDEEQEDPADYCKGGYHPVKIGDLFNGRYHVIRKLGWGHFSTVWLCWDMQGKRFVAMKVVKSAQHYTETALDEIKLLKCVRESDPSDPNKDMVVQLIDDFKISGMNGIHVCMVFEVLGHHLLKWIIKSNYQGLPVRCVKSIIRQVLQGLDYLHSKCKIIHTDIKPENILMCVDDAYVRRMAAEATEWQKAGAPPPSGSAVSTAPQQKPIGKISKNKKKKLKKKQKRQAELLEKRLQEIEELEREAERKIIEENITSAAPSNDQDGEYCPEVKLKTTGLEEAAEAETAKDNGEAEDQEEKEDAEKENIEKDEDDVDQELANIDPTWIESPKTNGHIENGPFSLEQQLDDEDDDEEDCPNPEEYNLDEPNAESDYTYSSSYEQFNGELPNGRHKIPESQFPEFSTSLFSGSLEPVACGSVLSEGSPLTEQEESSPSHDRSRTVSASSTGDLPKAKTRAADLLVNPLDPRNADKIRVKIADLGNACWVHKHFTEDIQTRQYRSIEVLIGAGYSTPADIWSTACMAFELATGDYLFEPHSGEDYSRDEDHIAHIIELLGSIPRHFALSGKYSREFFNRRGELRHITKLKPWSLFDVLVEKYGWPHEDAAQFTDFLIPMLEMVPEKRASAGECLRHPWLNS

[8] = molecular target: Serine/threonine-protein kinase Sgk2 (Homo sapiens) (UniProt Q9HBY8); assay: Inhibition of human SGK2 assessed as residual activity at 1 uM relative to control
[9] = molecular target: Ribosomal protein S6 kinase alpha-2 (Homo sapiens) (UniProt Q15349); assay: Inhibition of human Rsk3 assessed as residual activity at 1 uM relative to control
[10] = molecular target: Serine/threonine-protein kinase PLK3 (Homo sapiens) (UniProt Q9H4B4); assay: Inhibition of human Plk3 assessed as residual activity at 1 uM relative to control
[11] = molecular target: Serine/threonine-protein kinase PLK1 (Homo sapiens) (UniProt P53350); assay: Inhibition of human Plk1 assessed as residual activity at 1 uM relative to control
[12] = Antiproliferative activity against human HOP92 cells after 3 days by sulforhodamine B assay; assay type: functional; conditions: HOP-92, 72 h; in short: as §1
HOP-62 = assay: Antiproliferative activity against human HOP62 cells after 3 days by sulforhodamine B assay; assay type: functional; conditions: HOP-62, 72 h; in short: as §1
[13] = molecular target: Protein kinase C delta type (Homo sapiens) (UniProt Q05655); assay: Inhibition of human PKCdelta assessed as residual activity at 1 uM relative to control
Chain of Protein kinase C delta type (Homo sapiens) (Q05655 whole entry, looked up): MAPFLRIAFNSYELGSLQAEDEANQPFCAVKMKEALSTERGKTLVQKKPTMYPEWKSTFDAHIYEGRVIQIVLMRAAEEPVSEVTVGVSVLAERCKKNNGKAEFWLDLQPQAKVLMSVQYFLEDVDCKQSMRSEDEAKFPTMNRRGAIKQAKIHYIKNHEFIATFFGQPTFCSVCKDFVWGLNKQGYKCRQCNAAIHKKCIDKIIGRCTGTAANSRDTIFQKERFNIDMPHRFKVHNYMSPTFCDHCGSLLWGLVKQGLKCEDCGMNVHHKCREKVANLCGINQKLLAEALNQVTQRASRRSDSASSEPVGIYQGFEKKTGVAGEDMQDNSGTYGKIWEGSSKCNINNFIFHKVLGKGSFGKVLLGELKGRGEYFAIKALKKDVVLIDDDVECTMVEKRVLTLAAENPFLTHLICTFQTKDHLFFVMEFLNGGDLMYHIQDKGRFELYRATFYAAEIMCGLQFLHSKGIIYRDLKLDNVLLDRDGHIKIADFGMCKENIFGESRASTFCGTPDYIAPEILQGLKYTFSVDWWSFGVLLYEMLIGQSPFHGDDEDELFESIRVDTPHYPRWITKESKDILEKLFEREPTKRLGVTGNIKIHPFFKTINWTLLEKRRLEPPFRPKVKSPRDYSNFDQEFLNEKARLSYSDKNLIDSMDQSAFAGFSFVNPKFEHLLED

[14] = molecular target: Serine/threonine-protein kinase PAK 2 (Homo sapiens) (UniProt Q13177); assay: Inhibition of human PAK2 assessed as residual activity at 1 uM relative to control
[15] = molecular target: Serine/threonine-protein kinase Nek3 (Homo sapiens) (UniProt P51956); assay: Inhibition of human NEK3 assessed as residual activity at 1 uM relative to control
[16] = Antiproliferative activity against human LXFL 529L cells after 3 days by SRB assay; assay type: functional, cell-based; conditions: 72 h
In short: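 Cells grown at 37 °C, 5% CO2, with 10% heat-inactivated FBS: LXFL529L in RPMI 1640, MCF7 and HT29 in DMEM. Seeded, allowed 24 h growth, then exposed to the drug at various concentrations for 3 days in serum medium. Fixed with TCA for 1 h at 4 °C, stained with 0.4% SRB, eluted in 10 mM Tris pH 10.5, read at 570 nm as % T/C. IC50 taken from dose–response curves of at least three independent experiments.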

[17] = molecular target: Hepatocyte growth factor receptor (Homo sapiens) (UniProt P08581); assay: Inhibition of human Met assessed as residual activity at 1 uM relative to control
[18] = molecular target: Mitogen-activated protein kinase 1 (Homo sapiens) (UniProt P28482); assay: Inhibition of human MAPK2 assessed as residual activity at 1 uM relative to control
[19] = molecular target: Mitogen-activated protein kinase 9 (Homo sapiens) (UniProt P45984); assay: Inhibition of human JNK2alpha2 assessed as residual activity at 1 uM relative to control
[20] = molecular target: Interleukin-1 receptor-associated kinase 1 (Homo sapiens) (UniProt P51617); assay: Inhibition of human IRAK1 assessed as residual activity at 1 uM relative to control
[21] = molecular target: Homeodomain-interacting protein kinase 2 (Homo sapiens) (UniProt Q9H2X6); assay: Inhibition of human HIPK2 assessed as residual activity at 1 uM relative to control
Chain of Homeodomain-interacting protein kinase 2 (Homo sapiens) (Q9H2X6 whole entry, looked up): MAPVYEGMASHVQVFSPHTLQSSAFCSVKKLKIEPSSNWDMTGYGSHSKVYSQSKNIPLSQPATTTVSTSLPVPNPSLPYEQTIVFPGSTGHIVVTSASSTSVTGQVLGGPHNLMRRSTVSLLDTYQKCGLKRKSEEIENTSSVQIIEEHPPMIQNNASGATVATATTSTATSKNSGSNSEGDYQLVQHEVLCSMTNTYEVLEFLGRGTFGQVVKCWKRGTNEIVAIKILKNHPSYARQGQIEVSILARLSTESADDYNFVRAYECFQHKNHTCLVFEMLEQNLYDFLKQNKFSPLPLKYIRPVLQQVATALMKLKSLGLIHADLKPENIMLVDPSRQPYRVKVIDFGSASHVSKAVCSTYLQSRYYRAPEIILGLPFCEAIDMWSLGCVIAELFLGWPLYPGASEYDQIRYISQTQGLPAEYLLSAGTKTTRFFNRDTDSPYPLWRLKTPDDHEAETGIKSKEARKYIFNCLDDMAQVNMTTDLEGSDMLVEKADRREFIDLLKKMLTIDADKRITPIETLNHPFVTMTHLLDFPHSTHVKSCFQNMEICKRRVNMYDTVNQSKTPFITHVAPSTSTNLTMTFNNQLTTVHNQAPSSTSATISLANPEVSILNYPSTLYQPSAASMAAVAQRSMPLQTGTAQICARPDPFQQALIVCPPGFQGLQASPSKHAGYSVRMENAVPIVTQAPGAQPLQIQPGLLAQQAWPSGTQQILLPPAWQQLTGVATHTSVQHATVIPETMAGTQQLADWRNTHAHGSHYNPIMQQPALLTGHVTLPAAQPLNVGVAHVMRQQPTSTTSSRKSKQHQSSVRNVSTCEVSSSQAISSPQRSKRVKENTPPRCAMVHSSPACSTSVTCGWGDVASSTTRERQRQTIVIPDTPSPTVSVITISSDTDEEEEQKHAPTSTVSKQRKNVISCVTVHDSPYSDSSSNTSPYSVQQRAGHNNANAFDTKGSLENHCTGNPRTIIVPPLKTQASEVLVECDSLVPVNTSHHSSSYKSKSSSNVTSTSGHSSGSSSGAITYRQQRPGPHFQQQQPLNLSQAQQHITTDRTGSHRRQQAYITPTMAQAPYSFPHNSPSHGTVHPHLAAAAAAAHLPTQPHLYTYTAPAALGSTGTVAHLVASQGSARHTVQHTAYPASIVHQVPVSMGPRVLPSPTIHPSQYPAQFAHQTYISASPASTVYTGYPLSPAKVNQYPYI

[22] = molecular target: Ephrin type-A receptor 7 (Homo sapiens) (UniProt Q15375); assay: Inhibition of human EphA7 assessed as residual activity at 1 uM relative to control
[23] = molecular target: Casein kinase I isoform delta (Homo sapiens) (UniProt P48730); assay: Inhibition of human CK1d assessed as residual activity at 1 uM relative to control
[24] = molecular target: CDK3/Cyclin E (Homo sapiens) (UniProt P24864+Q00526); assay: Inhibition of human CDK3/cyclinE assessed as residual activity at 1 uM relative to control; assay type: protein-complex assay
[25] = molecular target: Calcium/calmodulin-dependent protein kinase type II subunit gamma (Homo sapiens) (UniProt Q13555); assay: Inhibition of human CaMK2gamma assessed as residual activity at 1 uM relative to control
Chain of Calcium/calmodulin-dependent protein kinase type II subunit gamma (Homo sapiens) (Q13555 whole entry): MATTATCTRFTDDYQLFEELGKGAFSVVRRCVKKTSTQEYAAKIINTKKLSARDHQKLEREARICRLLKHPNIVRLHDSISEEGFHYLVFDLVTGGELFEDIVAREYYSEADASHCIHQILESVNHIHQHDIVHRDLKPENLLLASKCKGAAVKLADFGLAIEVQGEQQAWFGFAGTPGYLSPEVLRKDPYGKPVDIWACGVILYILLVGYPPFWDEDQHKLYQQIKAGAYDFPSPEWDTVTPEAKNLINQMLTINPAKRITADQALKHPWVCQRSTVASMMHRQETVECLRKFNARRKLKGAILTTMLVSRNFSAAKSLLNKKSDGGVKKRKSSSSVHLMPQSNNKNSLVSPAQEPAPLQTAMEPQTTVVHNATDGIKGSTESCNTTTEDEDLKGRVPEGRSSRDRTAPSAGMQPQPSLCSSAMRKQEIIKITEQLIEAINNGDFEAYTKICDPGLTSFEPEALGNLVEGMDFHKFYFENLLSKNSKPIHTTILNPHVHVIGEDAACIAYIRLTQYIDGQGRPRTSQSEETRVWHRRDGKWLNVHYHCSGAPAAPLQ

[26] = molecular target: Calcium/calmodulin-dependent protein kinase type II subunit beta (Homo sapiens) (UniProt Q13554); assay: Inhibition of human CaMK2beta assessed as residual activity at 1 uM relative to control
[27] = molecular target: Activin receptor type-1B (Homo sapiens) (UniProt P36896); assay: Inhibition of human ALK4 assessed as residual activity at 1 uM relative to control
[28] = molecular target: Vascular endothelial growth factor receptor 2 (Homo sapiens) (UniProt P35968); assay: Inhibition of VEGF-R2 (unknown origin) assessed as residual activity at 10 uM relative to control
Chain of Vascular endothelial growth factor receptor 2 (Homo sapiens) (P35968 whole entry): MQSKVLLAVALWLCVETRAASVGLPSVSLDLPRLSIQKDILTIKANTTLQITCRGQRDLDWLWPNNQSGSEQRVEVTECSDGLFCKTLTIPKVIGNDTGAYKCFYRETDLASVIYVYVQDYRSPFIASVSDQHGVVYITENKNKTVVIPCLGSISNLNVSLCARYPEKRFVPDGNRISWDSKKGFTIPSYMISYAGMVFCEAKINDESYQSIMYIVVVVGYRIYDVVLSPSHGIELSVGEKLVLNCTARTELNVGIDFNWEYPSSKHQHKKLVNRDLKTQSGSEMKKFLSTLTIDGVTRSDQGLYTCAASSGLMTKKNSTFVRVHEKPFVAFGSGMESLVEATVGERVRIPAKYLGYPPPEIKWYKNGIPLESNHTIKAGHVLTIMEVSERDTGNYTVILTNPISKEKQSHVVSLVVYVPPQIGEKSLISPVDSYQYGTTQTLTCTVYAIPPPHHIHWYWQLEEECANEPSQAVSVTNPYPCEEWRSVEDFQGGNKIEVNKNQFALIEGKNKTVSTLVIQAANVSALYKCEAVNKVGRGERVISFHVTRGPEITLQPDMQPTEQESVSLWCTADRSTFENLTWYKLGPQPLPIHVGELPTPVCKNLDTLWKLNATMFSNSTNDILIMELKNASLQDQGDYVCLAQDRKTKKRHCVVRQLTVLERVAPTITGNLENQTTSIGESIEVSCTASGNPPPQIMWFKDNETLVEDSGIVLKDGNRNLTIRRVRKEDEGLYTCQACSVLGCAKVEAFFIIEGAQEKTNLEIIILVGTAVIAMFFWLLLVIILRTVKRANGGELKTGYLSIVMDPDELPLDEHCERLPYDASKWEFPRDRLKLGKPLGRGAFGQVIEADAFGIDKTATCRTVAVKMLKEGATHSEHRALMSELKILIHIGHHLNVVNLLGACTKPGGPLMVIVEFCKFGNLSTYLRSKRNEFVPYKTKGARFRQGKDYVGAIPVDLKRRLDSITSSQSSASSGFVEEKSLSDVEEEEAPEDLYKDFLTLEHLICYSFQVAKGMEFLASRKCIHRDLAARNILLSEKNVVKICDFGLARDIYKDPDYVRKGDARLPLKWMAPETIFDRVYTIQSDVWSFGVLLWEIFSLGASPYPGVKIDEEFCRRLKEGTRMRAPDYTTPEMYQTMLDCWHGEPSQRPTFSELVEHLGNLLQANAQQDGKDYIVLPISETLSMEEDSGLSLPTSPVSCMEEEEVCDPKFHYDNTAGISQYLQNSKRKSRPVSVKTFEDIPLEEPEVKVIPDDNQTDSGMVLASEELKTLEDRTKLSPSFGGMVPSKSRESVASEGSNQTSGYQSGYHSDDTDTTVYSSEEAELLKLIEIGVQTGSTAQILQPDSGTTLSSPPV

[29] = molecular target: Vascular endothelial growth factor receptor 2 (Homo sapiens) (UniProt P35968); assay: Inhibition of VEGF-R2 (unknown origin) assessed as residual activity at 1 uM relative to control

Chain of Aurora kinase B (Homo sapiens) (Q96GD4 whole entry): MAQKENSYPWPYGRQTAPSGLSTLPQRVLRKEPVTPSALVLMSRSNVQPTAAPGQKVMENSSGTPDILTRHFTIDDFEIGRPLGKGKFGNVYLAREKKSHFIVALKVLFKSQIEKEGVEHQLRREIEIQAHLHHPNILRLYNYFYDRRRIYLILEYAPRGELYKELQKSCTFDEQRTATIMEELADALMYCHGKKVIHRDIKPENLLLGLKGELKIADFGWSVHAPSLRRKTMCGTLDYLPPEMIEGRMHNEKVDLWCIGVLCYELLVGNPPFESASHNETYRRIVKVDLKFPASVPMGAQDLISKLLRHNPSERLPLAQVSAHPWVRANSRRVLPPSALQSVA

O=C1Nc2ncccc2/C1=C1/Nc2ncccc2C1=O
Activity [1]: 108% | GI50 (MDA-MB-231): 1700 nM | GI50 (UACC-62): 432 nM | GI50 [2]: 214 nM | GI50 (M14): 391 nM | Activity [3]: 102% | Activity [4]: 106% | Activity [5]: 66% | Activity [6]: 91% | Activity [7]: 108% | Activity [8]: 127% | Activity [9]: 72% | Activity [10]: 104% | Activity [11]: 101% | GI50 [12]: 3.04 µM | GI50 (HOP-62): 1370 nM | Activity [13]: 126% | Activity [14]: 124% | Activity [15]: 109% | IC50 [16]: 60 nM | Activity [17]: 77% | Activity [18]: 104% | Activity [19]: 101% | Activity [20]: 89% | Activity [21]: 115% | Activity [22]: 105% | Activity [23]: 68% | Activity [24]: 74% | Activity [25]: 103% | Activity [26]: 99% | Activity [27]: 106% | Activity [28]: 102% | Activity [29]: 93%

From ChEMBL document CHEMBL3098105, “7,7'-Diazaindirubin--a small molecule inhibitor of casein kinase 2 in vitro and in cells” (Bioorg Med Chem, 2014)
